Reference: ChEMBL document CHEMBL4049414, “Can We Make Small Molecules Lean? Optimization of a Highly Lipophilic TarO Inhibitor” (J Med Chem, 2017)
Values after ≈ are worked out from the molar mass of the structure shown. Active and inactive are the calls of the source. The rule behind the calls is not given here.

Experiments:
[1] = system: Staphylococcus aureus subsp. aureus COL; assay: Inhibition of methicillin-resistant Staphylococcus aureus COL TarO assessed as compound concentration required for potentiation of imipenem-mediated bacterial growth inhibition by 95% after 20 hrs
Summary of the method: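 MRSA COL grown with compound in the presence of imipenem at 4 μg/mL. Growth read by OD600. The value is the minimum concentration that inhibits 95% of growth (sMITC95).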

[2] = Inhibition of TarO in methicillin-resistant Staphylococcus aureus membranes assessed as reduction in C55-P-P-GlcNAc production using C55-P as substrate in presence of UDP-GlcNAc by LC-MS analysis
[3] = system: Staphylococcus aureus; assay: Growth inhibition of methicillin-resistant Staphylococcus aureus COL after 20 hrs
Summary of the method: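 MRSA COL grown with compound alone, with no antibiotic added. Growth read by OD600. The value is the minimum concentration that inhibits 95% of growth (iMITC95).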

[4] = Inhibition of methicillin-resistant Staphylococcus aureus COL TarO assessed as suppression of bacteriophage K-mediated cell lysis; set-up: species or system Staphylococcus aureus subsp. aureus COL
[5] = Inhibition of methicillin-resistant Staphylococcus aureus COL TarO assessed as late stage targocil suppression after 20 hrs; set-up: species or system Staphylococcus aureus subsp. aureus COL
[6] = system: Staphylococcus aureus; assay: Potentiation of imipenem-induced antibacterial activity against methicillin-resistant Staphylococcus aureus COL MB 5393 infected in neutropenic balb/c mouse assessed as reduction in bacterial burden in kidney at 10 mg/kg, sc administered three times per day at 2, 5 and 8 hrs post challenge cotreated with imipenem measured 24 hrs post challenge; assay type: functional, organism-based
[7] = Clearance in rat at 1 mg/kg, iv; assay type: ADME, organism-based; details: in vivo
[8] = species on record: Homo sapiens; assay: Inhibition of PAF (unknown origin) at 10 uM relative to control
[9] = molecular target: Histamine H2 receptor (Homo sapiens) (UniProt P25021); assay: Inhibition of H2 receptor (unknown origin) at 10 uM relative to control
[10] = species on record: Homo sapiens; assay: Inhibition of TBOB binding to GABA-A receptor (unknown origin) at 10 uM relative to control
[11] = Solubility of the compound in PBS buffer; assay type: physicochemical
[12] = Terminal half life in rat at 1 mg/kg, iv; assay type: ADME, organism-based; details: in vivo, read-out: beta t1/2 (converted)
[13] = species on record: Homo sapiens; assay: Inhibition of adenosine transporter (unknown origin) at 10 uM relative to control
[14] = AUC (0 to infinity) in rat at 1 mg/kg, iv; assay type: ADME, organism-based; set-up: dose 1 mg/kg, time infinity, route intravenous; details: in vivo
[15] = molecular target: Cannabinoid receptor 1 (Homo sapiens) (UniProt P21554); assay: Inhibition of CB1 receptor (unknown origin) at 10 uM relative to control
[16] = Volume of distribution at steady state in rat at 1 mg/kg, iv; assay type: ADME, organism-based; details: in vivo, read-out: Vdss
[17] = molecular target: Mitogen-activated protein kinase 3 (Homo sapiens) (UniProt P27361); assay: Inhibition of ERK1 (unknown origin) at 10 uM relative to control
Chain of Mitogen-activated protein kinase 3 (Homo sapiens) (P27361 whole entry): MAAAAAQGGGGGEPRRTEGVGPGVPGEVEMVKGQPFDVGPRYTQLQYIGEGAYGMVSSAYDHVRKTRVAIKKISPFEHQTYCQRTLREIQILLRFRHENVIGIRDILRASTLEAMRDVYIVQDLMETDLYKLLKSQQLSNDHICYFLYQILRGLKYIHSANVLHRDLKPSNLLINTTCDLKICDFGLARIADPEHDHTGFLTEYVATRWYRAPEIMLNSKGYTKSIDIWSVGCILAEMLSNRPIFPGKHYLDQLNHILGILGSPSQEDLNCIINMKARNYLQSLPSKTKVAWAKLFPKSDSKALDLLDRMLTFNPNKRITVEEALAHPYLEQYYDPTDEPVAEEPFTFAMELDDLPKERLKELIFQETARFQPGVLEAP

Chain of Cannabinoid receptor 1 (Homo sapiens) (P21554 whole entry): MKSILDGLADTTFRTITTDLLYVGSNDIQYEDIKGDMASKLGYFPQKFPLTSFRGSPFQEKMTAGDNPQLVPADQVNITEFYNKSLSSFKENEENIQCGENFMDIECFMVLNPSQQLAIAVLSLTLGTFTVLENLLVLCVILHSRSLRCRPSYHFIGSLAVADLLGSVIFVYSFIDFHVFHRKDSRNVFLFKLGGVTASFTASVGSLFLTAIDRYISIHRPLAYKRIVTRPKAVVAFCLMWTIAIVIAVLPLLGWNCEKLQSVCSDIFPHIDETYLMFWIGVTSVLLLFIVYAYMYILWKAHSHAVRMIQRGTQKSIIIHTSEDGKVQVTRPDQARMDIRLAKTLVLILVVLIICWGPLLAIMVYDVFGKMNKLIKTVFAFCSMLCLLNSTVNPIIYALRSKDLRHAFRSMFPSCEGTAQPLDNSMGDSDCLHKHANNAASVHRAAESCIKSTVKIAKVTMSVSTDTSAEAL
Chain of Histamine H2 receptor (Homo sapiens) (P25021 whole entry): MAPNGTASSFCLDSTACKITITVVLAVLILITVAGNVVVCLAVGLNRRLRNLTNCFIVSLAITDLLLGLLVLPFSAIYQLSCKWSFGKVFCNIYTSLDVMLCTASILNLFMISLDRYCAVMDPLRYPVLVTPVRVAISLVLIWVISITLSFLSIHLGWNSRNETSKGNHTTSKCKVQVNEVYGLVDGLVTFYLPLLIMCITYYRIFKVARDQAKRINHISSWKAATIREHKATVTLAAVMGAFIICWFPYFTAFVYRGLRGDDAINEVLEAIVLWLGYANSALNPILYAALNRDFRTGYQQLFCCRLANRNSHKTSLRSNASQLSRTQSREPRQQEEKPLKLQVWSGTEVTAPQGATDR

SMILES	MITC95 [1] [nM]	IC50 [2] [nM]	MITC95 [3] [µM]	further results
O=C(NCc1cncc2ccccc12)N1C(=O)O[C@H](c2cccc(C(F)(F)F)c2)[C@@H]1CO	650	300	> 200	–
C[C@H]1[C@@H](c2cc(C(F)(F)F)cc(C(F)(F)F)c2)OC(=O)N1CCCc1cccc2ccccc12	–	38	–	–
C[C@H]1[C@@H](c2cc(C(F)(F)F)ccn2)OC(=O)N1C(=O)NCc1cncc2ccccc12	6250	5300	> 200	–
O=C(NCc1cncc2ccccc12)N1C(=O)O[C@H](c2cc(C(F)(F)F)cc(C(F)(F)F)c2)[C@@H]1CO	220	170 to 174	> 200	IC50 [4]: 1260 nM; IC50 [5]: 496 nM
CC(=O)NC[C@H]1CN(c2ccc(N3CCOCC3)c(F)c2)C(=O)O1	–	–	–	Activity [6]: Active
C[C@H]1[C@@H](c2cccc(C(F)(F)F)c2)OC(=O)N1C(=O)NCc1cncc2cccnc12	970	402	> 200	–
COc1cc(C(F)(F)F)cc([C@H]2OC(=O)N(C(=O)NCc3cncc4cccnc34)[C@H]2CO)n1	900	880	> 200	clearance [7]: 36.8 mL/min/kg; inhibition [8]: inactive; inhibition [9]: inactive; inhibition [10]: inactive; solubility [11]: 94 µM (≈ 44.9 µg/mL); half-life [12]: 28.8 min; inhibition [13]: inactive; AUC(0-inf) [14]: 0.95 µM·h; inhibition [15]: inactive; Vd [16]: 1.2 L/kg; inhibition [17]: inactive
O=C(NCc1cncc2ccccc12)N1C(=O)O[C@H](c2cc(F)cc(C(F)(F)F)c2)[C@@H]1CO	320	210	> 200	–
O=C(NCc1cncc2ccccc12)N1C(=O)O[C@H](c2cc(F)cc(C(F)(F)F)c2)[C@@H]1CCO	18000	4700	> 200	–
O=C(O)[C@H]1[C@@H](c2cccc(C(F)(F)F)c2)OC(=O)N1C(=O)NCc1cncc2ccccc12	> 200000	> 200000	> 200	–
C[C@H]1[C@@H](c2cc(C(F)(F)F)cc(C(F)(F)F)c2)OC(=O)N1C(=O)NCc1cncc2cccnc12	125	12	> 200	–
C[C@H]1[C@@H](c2cc(C(F)(F)F)cc(C(F)(F)F)c2)OC(=O)N1CC(=O)Nc1cncc2ccccc12	> 200000	> 200000	–	–
C[C@H]1[C@@H](c2cc(F)cc(C(F)(F)F)c2)OC(=O)N1C(=O)NCc1cncc2ccccc12	125	25	> 200	–
C[C@H]1[C@@H](c2cc(C(F)(F)F)cc(C(F)(F)F)c2)OC(=O)N1C(=O)CCCc1cccc2ccccc12	125	28	> 200	–
